Laboratory results from ChEMBL document CHEMBL4689842, “EUbOPEN Chemogenomics Library wave 1” (2021).
Several values for one entry are separate records, joined by “and”; a condition that tells them apart may be missing. Identical values can stand only once.

System: U2OS
Assay: Multiplex assay against U2OS
Format: toxicity, cell-based
Details: human
How it was run: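 Phenotypes for tubulin, mitochondrial mass and membrane permeability are expressed as per cents of healthy-nucleus cells. Cells were stained live at seeding with Hoechst33342, BioTracker Green Microtubule Cytoskeleton Dye, MitoTracker Red and Annexin V Alexa Fluor 680, then imaged after compound addition on a CQ1 microscope at 37°C and 5% CO2. Machine-learning gating in CellPathfinder separated Hoechst high-intensity objects from normal cells, divided normal cells by nuclear state (healthy, pyknosed, fragmented) and divided pyknosed cells into mitotic or apoptotic.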

[1] = 12 h, 1 µM, compound concentration 1 uM, replicate 1
[2] = 12 h, 1 µM, compound concentration 1 uM, replicate 2
[3] = 12 h, 10 µM, compound concentration 10 uM, replicate 1
[4] = 12 h, 10 µM, compound concentration 10 uM, replicate 2
[5] = 24 h, 1 µM, compound concentration 1 uM, replicate 1
[6] = 24 h, 1 µM, compound concentration 1 uM, replicate 2
[7] = 24 h, 10 µM, compound concentration 10 uM, replicate 1
[8] = 24 h, 10 µM, compound concentration 10 uM, replicate 2
[9] = 48 h, 1 µM, compound concentration 1 uM, replicate 1
[10] = 48 h, 1 µM, compound concentration 1 uM, replicate 2
[11] = 48 h, 10 µM, compound concentration 10 uM, replicate 1
[12] = 48 h, 10 µM, compound concentration 10 uM, replicate 2

## Nc1c(C(=O)NCc2ccc(C(=O)NCCCC3CCCCC3)cc2)cnn1-c1ccccc1 [SR-318]
[1]
  Population Apoptotic (%): 42% and 23% and 30%
  Population Fragmented Nuclei (%): 5% and 10% and 6%
  Population Healthy Nuclei (%): 85% and 78% and 81%
  Population Hoechst High Intensity Objects (%): 3%
  Population Membrane Permeable-Phenotype (%): 4% and 3%
  Population Mitochondria Different-Phenotype (%): 9% and 6%
  Population Mitotic Cells (%): 57% and 76% and 69%
  Population Normal (%): 96%
  Population Pyknosed Nuclei (%): 9% and 10% and 12%
  Population Tubulin-Different-Phenotype (%): 52% and 44%
  Total Cell Count: 171 and 322 and 200
[2]
  Population Fragmented Nuclei (%): 9% and 3%
  Population Healthy Nuclei (%): 83% and 75% and 91%
  Population Membrane Permeable-Phenotype (%): 6% and 5%
  Population Mitochondria Different-Phenotype (%): 8%
  Population Mitotic Cells (%): 50% and 87% and 100%
  Population Normal (%): 95% and 73%
  Population Tubulin-Different-Phenotype (%): 19% and 25% and 11%
  Total Cell Count: 63 and 91 and 118
[3]
  Population Apoptotic (%): 61% and 58% and 42%
  Population Fragmented Nuclei (%): 6% and 14% and 11%
  Population Healthy Nuclei (%): 74% and 65% and 67%
  Population Hoechst High Intensity Objects (%): 2% and 8% and 5%
  Population Membrane Permeable-Phenotype (%): 8% and 5% and 2%
  Population Mitochondria Different-Phenotype (%): 57% and 50% and 60%
  Population Mitotic Cells (%): 38% and 41% and 57%
  Population Normal (%): 97% and 91% and 94%
  Population Pyknosed Nuclei (%): 18% and 20% and 21%
  Population Tubulin-Different-Phenotype (%): 39% and 47% and 40%
  Total Cell Count: 186 and 329 and 402
[4]
  Population Apoptotic (%): 45% and 22% and 33%
  Population Fragmented Nuclei (%): 17% and 15% and 12%
  Population Healthy Nuclei (%): 69% and 58% and 72%
  Population Hoechst High Intensity Objects (%): 7% and 1% and 10%
  Population Membrane Permeable-Phenotype (%): 10% and 7% and 3%
  Population Mitochondria Different-Phenotype (%): 55% and 51%
  Population Mitotic Cells (%): 54% and 77% and 66%
  Population Normal (%): 92% and 98% and 89%
  Population Pyknosed Nuclei (%): 13% and 25% and 15%
  Population Tubulin-Different-Phenotype (%): 50% and 56% and 67%
  Total Cell Count: 71 and 90 and 91
[5]
  Population Apoptotic (%): 35% and 34% and 21%
  Population Fragmented Nuclei (%): 5% and 8%
  Population Healthy Nuclei (%): 85%
  Population Hoechst High Intensity Objects (%): 0% and 3%
  Population Membrane Permeable-Phenotype (%): 1% and 4% and 2%
  Population Mitochondria Different-Phenotype (%): 5% and 6% and 8%
  Population Mitotic Cells (%): 64% and 65% and 78%
  Population Normal (%): 99% and 96%
  Population Pyknosed Nuclei (%): 9% and 10%
  Population Tubulin-Different-Phenotype (%): 59% and 20% and 47%
  Total Cell Count: 185 and 423 and 237
[6]
  Population Apoptotic (%): 25%
  Population Fragmented Nuclei (%): 6% and 3% and 4%
  Population Healthy Nuclei (%): 80% and 84% and 75%
  Population Membrane Permeable-Phenotype (%): 8% and 5%
  Population Mitochondria Different-Phenotype (%): 13% and 12% and 7%
  Population Mitotic Cells (%): 75%
  Population Normal (%): 94% and 97% and 77%
  Population Pyknosed Nuclei (%): 13% and 11% and 19%
  Population Tubulin-Different-Phenotype (%): 22% and 14% and 23%
  Total Cell Count: 67 and 130 and 97
[7]
  Population Apoptotic (%): 55% and 58% and 61%
  Population Fragmented Nuclei (%): 12% and 5%
  Population Healthy Nuclei (%): 67% and 74% and 61%
  Population Hoechst High Intensity Objects (%): 8% and 4%
  Population Membrane Permeable-Phenotype (%): 4% and 2% and 0%
  Population Mitochondria Different-Phenotype (%): 55% and 53% and 63%
  Population Mitotic Cells (%): 44% and 41% and 38%
  Population Normal (%): 91% and 95%
  Population Pyknosed Nuclei (%): 19%
  Population Tubulin-Different-Phenotype (%): 36% and 24%
  Total Cell Count: 409 and 192 and 426
[8]
  Population Apoptotic (%): 28% and 44% and 46%
  Population Fragmented Nuclei (%): 13% and 17% and 14%
  Population Healthy Nuclei (%): 65% and 62% and 66%
  Population Hoechst High Intensity Objects (%): 1% and 7%
  Population Membrane Permeable-Phenotype (%): 9% and 7% and 3%
  Population Mitochondria Different-Phenotype (%): 58% and 57% and 66%
  Population Mitotic Cells (%): 71% and 55% and 53%
  Population Normal (%): 98% and 92%
  Population Pyknosed Nuclei (%): 21% and 20% and 18%
  Population Tubulin-Different-Phenotype (%): 41% and 30% and 61%
  Total Cell Count: 104 and 67 and 97
[9]
  Population Apoptotic (%): 44% and 47% and 55%
  Population Fragmented Nuclei (%): 3% and 8%
  Population Healthy Nuclei (%): 87% and 83%
  Population Hoechst High Intensity Objects (%): 0% and 2%
  Population Membrane Permeable-Phenotype (%): 2% and 1%
  Population Mitochondria Different-Phenotype (%): 5% and 8% and 7%
  Population Mitotic Cells (%): 55% and 52% and 44%
  Population Normal (%): 99% and 97%
  Population Pyknosed Nuclei (%): 8% and 9% and 7%
  Population Tubulin-Different-Phenotype (%): 69% and 56% and 24%
  Total Cell Count: 247 and 369 and 658
[10]
  Population Apoptotic (%): 28% and 40% and 26%
  Population Fragmented Nuclei (%): 7% and 5% and 2%
  Population Healthy Nuclei (%): 86% and 84%
  Population Membrane Permeable-Phenotype (%): 10% and 9% and 3%
  Population Mitochondria Different-Phenotype (%): 14% and 9%
  Population Mitotic Cells (%): 71% and 60% and 73%
  Population Normal (%): 95% and 98% and 83%
  Population Pyknosed Nuclei (%): 5% and 6% and 13%
  Population Tubulin-Different-Phenotype (%): 28% and 20% and 25%
  Total Cell Count: 93 and 175 and 144
[11]
  Population Apoptotic (%): 70% and 73% and 60%
  Population Fragmented Nuclei (%): 7%
  Population Healthy Nuclei (%): 76% and 61%
  Population Hoechst High Intensity Objects (%): 2% and 4%
  Population Membrane Permeable-Phenotype (%): 2% and 0%
  Population Mitochondria Different-Phenotype (%): 35% and 32% and 47%
  Population Mitotic Cells (%): 29% and 26% and 40%
  Population Normal (%): 97% and 95%
  Population Pyknosed Nuclei (%): 16% and 23% and 22%
  Population Tubulin-Different-Phenotype (%): 17% and 9% and 25%
  Total Cell Count: 234 and 596 and 634
[12]
  Population Apoptotic (%): 35% and 38% and 33%
  Population Fragmented Nuclei (%): 15% and 14% and 12%
  Population Healthy Nuclei (%): 68% and 60%
  Population Hoechst High Intensity Objects (%): 7% and 3%
  Population Membrane Permeable-Phenotype (%): 6% and 18% and 17%
  Population Mitochondria Different-Phenotype (%): 52% and 40% and 44%
  Population Mitotic Cells (%): 64% and 61% and 66%
  Population Normal (%): 92% and 96%
  Population Pyknosed Nuclei (%): 15% and 17% and 28%
  Population Tubulin-Different-Phenotype (%): 32% and 26% and 31%
  Total Cell Count: 113 and 78 and 158

## Cc1[nH]c(/C=C2\C(=O)Nc3ccc(S(=O)(=O)N(C)c4cccc(Cl)c4)cc32)c(C)c1C(=O)N1CCN(C)CC1
[1]
  Population Apoptotic (%): 66%
  Population Fragmented Nuclei (%): 13%
  Population Mitochondria Different-Phenotype (%): 58%
  Population Mitotic Cells (%): 33%
  Population Pyknosed Nuclei (%): 9%
  Population Tubulin-Different-Phenotype (%): 80%
  Total Cell Count: 305
[2]
  Population Apoptotic (%): 100%
  Population Fragmented Nuclei (%): 16%
  Population Healthy Nuclei (%): 77%
  Population Hoechst High Intensity Objects (%): 12%
  Population Membrane Permeable-Phenotype (%): 12%
  Population Mitochondria Different-Phenotype (%): 42%
  Population Mitotic Cells (%): 0%
  Population Normal (%): 87%
  Population Pyknosed Nuclei (%): 6%
  Population Tubulin-Different-Phenotype (%): 68%
  Total Cell Count: 90
[3]
  Population Apoptotic (%): 60%
  Population Fragmented Nuclei (%): 12%
  Population Healthy Nuclei (%): 76%
  Population Hoechst High Intensity Objects (%): 8%
  Population Membrane Permeable-Phenotype (%): 24%
  Population Mitochondria Different-Phenotype (%): 68%
  Population Mitotic Cells (%): 40%
  Population Normal (%): 91%
  Population Pyknosed Nuclei (%): 11%
  Total Cell Count: 147
[4]
  Population Apoptotic (%): 25%
  Population Fragmented Nuclei (%): 10%
  Population Healthy Nuclei (%): 74%
  Population Hoechst High Intensity Objects (%): 12%
  Population Membrane Permeable-Phenotype (%): 40%
  Population Mitochondria Different-Phenotype (%): 97%
  Population Mitotic Cells (%): 75%
  Population Normal (%): 87%
  Population Pyknosed Nuclei (%): 16%
  Population Tubulin-Different-Phenotype (%): 100%
  Total Cell Count: 70
[5]
  Population Apoptotic (%): 73%
  Population Fragmented Nuclei (%): 11%
  Population Healthy Nuclei (%): 77%
  Population Hoechst High Intensity Objects (%): 9%
  Population Membrane Permeable-Phenotype (%): 7%
  Population Mitochondria Different-Phenotype (%): 51%
  Population Mitotic Cells (%): 26%
  Population Normal (%): 90%
  Population Pyknosed Nuclei (%): 11%
  Population Tubulin-Different-Phenotype (%): 61%
  Total Cell Count: 272
[6]
  Population Apoptotic (%): 100%
  Population Fragmented Nuclei (%): 18%
  Population Healthy Nuclei (%): 72%
  Population Hoechst High Intensity Objects (%): 8%
  Population Membrane Permeable-Phenotype (%): 10%
  Population Mitochondria Different-Phenotype (%): 40%
  Population Mitotic Cells (%): 0%
  Population Normal (%): 91%
  Population Pyknosed Nuclei (%): 9%
  Population Tubulin-Different-Phenotype (%): 55%
  Total Cell Count: 65
[7]
  Population Apoptotic (%): 82%
  Population Fragmented Nuclei (%): 13%
  Population Healthy Nuclei (%): 68%
  Population Hoechst High Intensity Objects (%): 8%
  Population Membrane Permeable-Phenotype (%): 46%
  Population Mitochondria Different-Phenotype (%): 88%
  Population Mitotic Cells (%): 17%
  Population Normal (%): 91%
  Population Pyknosed Nuclei (%): 17%
  Population Tubulin-Different-Phenotype (%): 100%
  Total Cell Count: 140
[8]
  Population Apoptotic (%): 100%
  Population Fragmented Nuclei (%): 17%
  Population Healthy Nuclei (%): 73%
  Population Membrane Permeable-Phenotype (%): 84%
  Population Mitochondria Different-Phenotype (%): 100%
  Population Mitotic Cells (%): 0%
  Population Pyknosed Nuclei (%): 9%
  Total Cell Count: 71
[9]
  Population Apoptotic (%): 80%
  Population Fragmented Nuclei (%): 18%
  Population Healthy Nuclei (%): 70%
  Population Hoechst High Intensity Objects (%): 4%
  Population Membrane Permeable-Phenotype (%): 10%
  Population Mitochondria Different-Phenotype (%): 32%
  Population Mitotic Cells (%): 19%
  Population Normal (%): 95%
  Population Pyknosed Nuclei (%): 11%
  Population Tubulin-Different-Phenotype (%): 30%
  Total Cell Count: 261
[10]
  Population Apoptotic (%): 25%
  Population Fragmented Nuclei (%): 16%
  Population Healthy Nuclei (%): 77%
  Population Hoechst High Intensity Objects (%): 14%
  Population Membrane Permeable-Phenotype (%): 21%
  Population Mitochondria Different-Phenotype (%): 30%
  Population Mitotic Cells (%): 75%
  Population Normal (%): 85%
  Population Pyknosed Nuclei (%): 5%
  Population Tubulin-Different-Phenotype (%): 37%
  Total Cell Count: 62
[11]
  Population Fragmented Nuclei (%): 24%
  Population Healthy Nuclei (%): 50%
  Population Hoechst High Intensity Objects (%): 7%
  Population Membrane Permeable-Phenotype (%): 76%
  Population Mitochondria Different-Phenotype (%): 91%
  Population Normal (%): 92%
  Population Pyknosed Nuclei (%): 24%
  Total Cell Count: 186
[12]
  Population Apoptotic (%): 100%
  Population Fragmented Nuclei (%): 14%
  Population Healthy Nuclei (%): 72%
  Population Hoechst High Intensity Objects (%): 15%
  Population Membrane Permeable-Phenotype (%): 88%
  Population Mitochondria Different-Phenotype (%): 100%
  Population Mitotic Cells (%): 0%
  Population Normal (%): 84%
  Population Pyknosed Nuclei (%): 12%
  Population Tubulin-Different-Phenotype (%): 100%
  Total Cell Count: 84
